Source: ChEMBL document CHEMBL4414568, “Development of Novel Irreversible Pyruvate Kinase M2 Inhibitors” (J Med Chem, 2019)
The source made the active and inactive calls. No cut-off for these calls is given here.

How the values were obtained:
MCF7 = test: Antiproliferative activity against human MCF7 cells assessed as reduction in cell viability incubated for 24 hrs by MTT assay; type: functional, cell-based; settings: MCF7, 24 h
Outline: (§1)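 Cells seeded at 3,500 per well in 10% FBS and left overnight, then exposed to test agent or vehicle in 5% FBS for 24 h. MTT added for 1 h, then medium swapped for DMSO and absorbance read at 560 nm. Viability given as percent of vehicle-treated control. Run in triplicate.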

Mus musculus = test: In vivo inhibition of PKM2 in human PC9 cells xenografted in athymic nude mouse assessed as reduction in EGFR expression at 10 mg/kg, ip administered once daily for 25 days measured post-last dose by Western blot analysis; type: functional, organism-based
Outline: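 Tumors from PC-9 xenograft nude mice given 10 mg/kg i.p. daily or vehicle for 25 days (n = 8 per group) were lysed for Western blots of PKM2, EGFR, Stat3 and β-catenin. Bands quantified by ImageJ and normalized to GAPDH.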

PC-9 = test: Antitumor activity against human PC9 cells xenografted in athymic nude mouse assessed as reduction in tumor weight at 10 mg/kg, ip administered once daily for 25 days measured post-last dose; type: functional, organism-based
Outline: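 Female nude mice, 6 weeks old, given s.c. 1 × 10^6 PC-9 cells in Matrigel (1:1). From day 7, once-daily i.p. vehicle or 10 mg/kg compound in sterile water with 0.5% methylcellulose and 0.1% Tween-80, n = 8 per group, for 25 days. Tumor volume and body weight followed, tumors weighed at end.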

[1] = molecular target: T1, Phosphoenolpyruvate carboxykinase [GTP], mitochondrial (Homo sapiens) (UniProt Q16822); test: Binding affinity to PCKGM in human PC9 cells incubated for 1 hr by ABPP-SILAC assay; type: cell-based
T1 sequence (whole entry): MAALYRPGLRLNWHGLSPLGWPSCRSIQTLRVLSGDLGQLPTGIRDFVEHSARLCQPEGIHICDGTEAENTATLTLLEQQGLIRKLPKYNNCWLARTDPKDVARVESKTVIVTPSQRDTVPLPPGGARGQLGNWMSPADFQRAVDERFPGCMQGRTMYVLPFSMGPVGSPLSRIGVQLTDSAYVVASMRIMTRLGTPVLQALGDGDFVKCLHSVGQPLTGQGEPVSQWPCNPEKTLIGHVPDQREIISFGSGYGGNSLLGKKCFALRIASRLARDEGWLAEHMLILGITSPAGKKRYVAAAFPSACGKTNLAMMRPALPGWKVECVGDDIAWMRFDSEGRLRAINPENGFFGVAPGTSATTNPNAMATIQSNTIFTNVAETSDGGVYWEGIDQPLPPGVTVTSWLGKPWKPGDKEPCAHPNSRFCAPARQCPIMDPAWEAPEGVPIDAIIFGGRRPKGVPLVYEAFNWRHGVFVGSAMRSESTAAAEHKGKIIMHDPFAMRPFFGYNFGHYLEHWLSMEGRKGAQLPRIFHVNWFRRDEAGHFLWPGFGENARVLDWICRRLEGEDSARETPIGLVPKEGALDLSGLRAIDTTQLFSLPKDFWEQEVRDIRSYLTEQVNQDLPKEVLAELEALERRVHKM
Outline: (§2)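 PC-9 cells passaged at least six times in SILAC DMEM with 10% dialyzed FBS plus 100 µg/mL light or 13C/15N-labeled Arg/Lys. Heavy cells got ABPP probe (1 µM) and light cells DMSO, 1 h at 37 °C. Cells mixed 1:1, sonicated, spun at 100,000g, protein normalized to 1 mg/mL. Click biotin-azide, streptavidin bead pulldown 16 h at 4 °C, SDS-PAGE, on-bead trypsin digestion, LC-MS/MS.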

[2] = molecular target: T2, Phosphoglycerate kinase 1 (Homo sapiens) (UniProt P00558); test: Binding affinity to PGK1 in human PC9 cells incubated for 1 hr by ABPP-SILAC assay; type: cell-based; outline: as §2
T2 sequence (whole entry): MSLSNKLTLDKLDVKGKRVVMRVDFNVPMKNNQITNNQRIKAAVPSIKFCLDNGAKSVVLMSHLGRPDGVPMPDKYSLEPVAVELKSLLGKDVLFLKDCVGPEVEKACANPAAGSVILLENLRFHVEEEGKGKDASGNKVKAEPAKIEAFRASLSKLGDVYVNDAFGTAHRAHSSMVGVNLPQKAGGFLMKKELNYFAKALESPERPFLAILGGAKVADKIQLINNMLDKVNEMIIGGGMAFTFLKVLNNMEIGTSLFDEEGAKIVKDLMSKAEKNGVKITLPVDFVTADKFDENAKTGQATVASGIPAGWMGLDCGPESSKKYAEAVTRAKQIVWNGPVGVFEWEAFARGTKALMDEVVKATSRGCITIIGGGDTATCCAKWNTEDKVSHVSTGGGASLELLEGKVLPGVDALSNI

Pyruvate kinase PKM [3] = molecular target: T3, Pyruvate kinase PKM (Homo sapiens, UniProt P14618); test: Binding affinity to recombinant human N-terminal His6-tagged PKM2 expressed in Escherichia coli BL21 (DE3) assessed as Cys317-adduct formation by NanoLC-MS/MS analysis
T3 sequence (P14618 2-531 limits assumed): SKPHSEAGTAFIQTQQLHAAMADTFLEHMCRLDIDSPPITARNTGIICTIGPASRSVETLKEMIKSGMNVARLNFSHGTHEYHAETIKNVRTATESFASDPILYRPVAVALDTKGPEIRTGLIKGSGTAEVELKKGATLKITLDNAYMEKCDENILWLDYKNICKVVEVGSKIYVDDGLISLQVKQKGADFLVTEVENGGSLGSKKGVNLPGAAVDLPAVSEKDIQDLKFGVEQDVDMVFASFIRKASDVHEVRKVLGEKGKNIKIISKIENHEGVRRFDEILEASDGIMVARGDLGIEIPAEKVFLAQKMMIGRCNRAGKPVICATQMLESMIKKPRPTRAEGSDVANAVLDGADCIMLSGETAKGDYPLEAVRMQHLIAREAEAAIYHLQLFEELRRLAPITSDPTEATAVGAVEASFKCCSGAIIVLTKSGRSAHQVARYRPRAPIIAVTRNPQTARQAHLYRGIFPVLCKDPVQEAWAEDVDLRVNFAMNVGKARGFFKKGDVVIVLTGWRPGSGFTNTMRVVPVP
Outline: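 In-house His-tag PKM2 from E. coli BL21(DE3), purified by Ni-NTA then Superdex 200, treated with compound. Reduced with 30 mM DTT at 37 °C for 1 h, alkylated with 30 mM iodoacetamide for 1 h in the dark, trypsin 1:30 w/w overnight at 37 °C. Digests from 6 experiments pooled, 48 nanoLC-MS/MS runs in data-dependent mode, Orbitrap MS1.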

Pyruvate kinase PKM [4] = molecular target: T3, Pyruvate kinase PKM; test: Inhibition of PKM2 in human PC9 cells assessed as reduction in beta-catenin phosphorylation incubated for 24 hrs by Western blot analysis; type: cell-based
Outline: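 PC-9 cells seeded at 5 × 10^5 cells/mL; after 24 h given 0–1 µM compound or DMSO for 24 h. Lysates run on 10% SDS-PAGE, transferred to nitrocellulose, probed for PKM2, EGFR, p-STAT3, STAT3, p-β-catenin, β-catenin and β-actin with HRP secondaries, ECL detection.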

NCI-H157 = test: Antiproliferative activity against human NCI-H157 cells expressing wild type EGFR assessed as reduction in cell viability incubated for 24 hrs by MTT assay; type: functional, cell-based; settings: NCI-H157, 24 h; outline: as §1

IC50 (MCF7): 1 µM
Activity [1]: Active
Activity [2]: Active
Activity (Pyruvate kinase PKM [3]): Active
inhibition (Pyruvate kinase PKM [4]): Dose-dependent effect
IC50 (NCI-H157): > 2 µM
Compound: C#CC(=O)Nc1ccc(-n2nc(CCC(=O)NC)cc2-c2ccc(-c3ccc(C(F)(F)F)cc3)cc2)cc1
inhibition (Mus musculus): Active
Activity (PC-9): Active
